# Bioassay records from PubChem BioAssay.
# INS promoter act = TRM-6 insulin promoter activation. TRM-6 cells, insulin promoter eGFP reporter, imaging; plate-scaled: unstimulated 0, stimulated control 100. activation, % at 2 µM. 0.81% of 130,000 active;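 active = activation at 2 µM above a set limit, confirmed on inspection of the cell images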;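 note: share of cells whose green reporter signal exceeds an intensity cutoff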
#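 Test system: human fetal islet-derived TRM-6 cells with tamoxifen-inducible insulin promoter–eGFP reporter. Compound dosing: 2 µM final, single concentration. Incubation: tamoxifen pre-incubation 15 h overnight, then compound exposure 48 h at 37 °C. Signal: fixed-cell fluorescence microscopy, eGFP plus Hoechst.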
# * hit, by the source's call. This is one part of a sample in which hits are shown more often than they occur.
SMILES,INS promoter act
COc1cc(OC)cc(C(=O)N[C@H](C(=O)Nc2ccc3c(c2)OCO3)C(C)C)c1,0.0
O=C(c1cc(F)ccc1F)C1CCCN(C(=O)CCN2CCCCO2)C1 (centres undefined),-8.3
Cc1cc([N+](=O)[O-])nn1CCCC(=O)NC1CCCCC1,-2.6
O=C(CSc1nnc2ccccn12)Nc1ccccc1C(=O)O,-2.7
Cc1ccc(S(=O)(=O)N2CCC[C@H]2C(=O)OC(C)C(=O)Nc2ncc(Cl)cc2Cl)cc1 (some centres undefined),-2.9
CC1CC(C)CN(CCOc2ccccc2-c2ccccc2)C1 (centres undefined),464.3*
CCn1c(=O)n(CC)c2cc(S(N)(=O)=O)c(C)cc21,525.0*
COC(=O)C(CCSC)NC(=O)CNS(=O)(=O)c1ccc(Cl)cc1 (centres undefined),0.0
Cn1ncc(Cl)c1C(=O)Nc1sc2c(c1C(N)=O)CCC2,-14.4
O=C(O)C1Nc2c(O)cc(Cl)c([N+](=O)[O-])c2C2C=CCC12 (centres undefined),0.0
O=C1CC(C2CCCO2)C(=O)N1c1ccccc1 (centres undefined),311.1
Cc1ccc(/C(O)=C2/C(=O)C(=O)N(CCN3CCOCC3)C2c2ccccn2)cc1 (centres undefined),850.0*
O=C(CCSc1ccccc1)N1CCN(C(=O)c2ccco2)CC1,156.3
CCOC(=O)c1cccc(NC(=O)CSc2nnc(-c3cccnc3)n2CC)c1,80.6*
CSc1ccccc1-c1nnc(-c2ccccc2)o1,9.4
Nc1ccccc1C(=O)N/N=C1\C2CN3CCN(C2)CC1(c1ccccc1)C3,-6.9
CCn1c(=O)cc(SCC(=O)Nc2cccc(C)n2)c2ccccc21,-5.9
O=C(COC(=O)c1cccnc1Cl)c1ccc(F)cc1,426.3*
Cc1nn(CC(=O)O)c(=O)c2ccccc12,-9.4
Cc1cccc(N(NC(=O)C(C)(C)O)C(=O)c2ccccc2)c1,0.0
O=C(CSc1ncc(-c2ccccc2)n1-c1ccccc1)NCc1ccco1,2.7
CC(C)c1ccc2c(c1)C1Cc3ccccc3C1N2 (centres undefined),136.7
Cc1ccc(C(=O)Nc2nc(=O)n(C(=O)c3ccccc3Cl)s2)cc1,83.9*
O=C(CSc1ccccn1)NC1CCCC1,7.7
COc1ccc(Br)cc1C(=O)Nc1ccc(C(=O)O)cc1,341.2*
SMILES,INS promoter act
COc1ccc2[nH]c(=O)c(CN(C(=O)c3ccccn3)c3ccccc3)cc2c1,200.0*
Cc1ccc(-c2csc(NC(=O)CCNC(=O)c3ccccc3Cl)n2)cc1,-2.8
CCOC(=O)C1CCN(C(=O)CSc2nccc(C)n2)CC1,-5.3
COC(=O)CNc1ccc2c(c1)OCO2,393.3
Cc1ccc(CSCCNC(=O)c2ccc(Cl)c(S(=O)(=O)N3CCOCC3)c2)cc1,141.7
COc1ccc(/C(N)=N/OC(=O)Oc2ccccc2)cc1OC,-1.5
COc1ccc(NC(=O)/C=C/c2ccccc2)c([N+](=O)[O-])c1,-9.1
Cc1c(N=C/C=C2/N(C)c3ccccc3C2(C)C)c(=O)n(-c2ccccc2)n1C,30.4
COC(=O)CCc1nc2ccccc2[nH]c1=O,7.9
CCCCC(=O)Nc1ccc(C(=O)Nc2ccc3c(c2)OCO3)cc1,475.0*
Cc1nc([N+](=O)[O-])c(C(=O)OCc2cccc(Br)c2)n1C,-7.1
Cc1cc(N2C(=O)CC(C(C)c3ccccc3)C2=O)no1 (centres undefined),3.4
O=C(NCC1(c2ccccc2)CCCC1)c1ccc(Br)o1,-9.1
COc1ccc(NC(=O)CC(C)c2ccccc2)c([N+](=O)[O-])c1 (centres undefined),442.9*
CCOc1ccc([N+](=O)[O-])c(N)c1,-3.4
CCOC(=O)N(NC(=O)C(O)(C(C)C)C(C)C)c1ccccc1,111.8*
Cc1ccc(C(=O)C(C)OC(=O)c2ccccc2[N+](=O)[O-])cc1 (centres undefined),5.9
Cc1occc1C(=O)NNC(=S)NCc1ccccc1,0.0
Cc1ccnc(NC(=O)CCC(=O)N(CC(=O)NCc2ccccc2)Cc2cccs2)c1,138.9
CCOC(=O)Cn1nc(-c2ccccc2)c2cnc3ccc(CC)cc3c21,0.0
COCCN1CCN(c2cc(-c3ccccc3)nc3cc(-c4cccc(F)c4)nn23)CC1,-6.7
COc1ccccc1NC(=O)C/C(C)=N/NC(=O)COc1c(Br)cc(Br)cc1OC,5.9
COc1cc2[nH]ccc(=O)c2cc1OC,0.0
COC(=O)CN1C(=O)S/C(=C/c2cc(C)n(C)c2C)C1=O,-3.8
CCSC1=NCCN1S(=O)(=O)c1ccc(NC(C)=O)cc1,-7.7
SMILES,INS promoter act
COc1cc(/C=C(\C#N)c2nc3ccccc3n2C)cc(OC)c1O,478.6*
O=C(c1cccs1)N1CCN(Cc2ccccn2)CC1,4.3
COC(CNC(=O)c1cc(-c2ccncc2)nc2ccc(S(=O)(=O)N3CCOCC3)cc12)OC,0.0
CCC(=O)N1CCN=C1SCc1ccc(Cl)cc1,493.1*
O=C(O)c1cn(Cc2ccccc2)c2ccccc2c1=O,383.3*
O=C1c2cccc3cccc(c23)C(=O)N1CCCc1n[nH]c(=S)n1-c1ccccc1,0.0
Cc1ccc(C2CC(=O)c3cnn(-c4nc(C)cc(C)n4)c3C2)cc1 (centres undefined),131.0
O=c1c2ccccc2c(/C=N/NS(=O)(=O)c2ccccc2)c(O)n1-c1ccccn1,-6.7
COCCN(Cc1cc2cc(C)ccc2nc1Cl)C(=O)Nc1ccccc1OC,133.3
CCOC(=O)c1c(-c2ccccc2Cl)csc1NC(=O)CSc1nc(C)cc(=O)[nH]1,-1.6
O=C(CSc1nc2ccc([N+](=O)[O-])cc2[nH]1)NCCc1ccccc1,7.1
CCCCOC(=O)CNc1n[nH]c(=S)[nH]c1=O,0.0
CCCCCCCCNC(=O)CCNC(=O)c1ccc(C(C)(C)C)cc1,0.0
O=C(c1ccco1)N1CCN(C(c2ccc(Cl)cc2)c2nnnn2Cc2ccccc2)CC1 (centres undefined),6.7
O=C(CSc1nnc(-c2cc3ccccc3cc2O)n1Cc1ccco1)c1ccc(F)cc1,-6.1
CCc1cccc(NC(=O)C2CCCN(S(=O)(=O)c3c(C)[nH]c(=O)[nH]c3=O)C2)c1 (centres undefined),82.8*
CCOC(=O)c1ccc(NC(=O)COc2ccc(-n3cnnn3)cc2)cc1,3.2
COC(=O)CNC(=O)c1sc2ncn(CC(=O)Nc3ccc(C)c(Cl)c3)c(=O)c2c1C,-7.1
Cc1cc(OCC(=O)N2CCCC2)cc(C)c1Cl,130.8
COc1cc([N+](=O)[O-])cc2sc(NC(=O)c3c(F)cccc3F)nc12,5.9
Cc1cccc(-c2nc(CS(=O)CC(=O)NCC3CCCO3)c(C)o2)c1 (centres undefined),0.0
Cc1cc(NC(=O)c2ccc(NC(=O)CC(C)C)cc2)no1,523.1*
CCCn1c(SCC(=O)Nc2ccc(Cl)cc2)n[nH]c1=O,-8.3
CC1CCCC(C)N1C(=O)COC(=O)C(Cc1ccccc1)NC(=O)c1cccs1 (centres undefined),158.1
CCc1c(C)sc(NC(=O)C2CCCO2)c1C#N (centres undefined),43.3
Cc1ccnc(SCC(=O)N2CCc3ccccc3C2)n1,0.0
